# Target: T1, Adenosine receptor A1 (Bos taurus) (UniProt P28190)
# T1 sequence (whole entry): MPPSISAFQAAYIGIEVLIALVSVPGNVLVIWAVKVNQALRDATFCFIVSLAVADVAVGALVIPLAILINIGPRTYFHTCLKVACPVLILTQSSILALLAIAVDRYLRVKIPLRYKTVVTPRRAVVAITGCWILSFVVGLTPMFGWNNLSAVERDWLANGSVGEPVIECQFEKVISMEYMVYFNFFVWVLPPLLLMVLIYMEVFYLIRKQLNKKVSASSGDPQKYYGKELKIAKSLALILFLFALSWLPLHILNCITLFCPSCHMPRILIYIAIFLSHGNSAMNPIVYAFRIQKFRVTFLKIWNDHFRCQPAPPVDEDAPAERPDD
# Experiment: Percent displacement of [3H]DPCPX binding to adenosine A1 receptors of bovine cortical membranes at 0.00001 M
# Details: not given
row,SMILES,Displacement
1,CCNC(=O)[C@H]1OC(n2cnc3c(N)ncnc32)[C@H](O)[C@]1(C)O (some centres not stated),6%
2,C[C@@]1(O)[C@@H](CO)OC(n2cnc3c(NC4CCCCC4)ncnc32)[C@@H]1O (some centres not stated),22%
3,C[C@@]1(O)[C@@H](CO)OC(n2cnc3c(NCc4cccc(I)c4)ncnc32)[C@@H]1O (some centres not stated),30%
4,C[C@@]1(O)[C@@H](CO)OC(n2cnc3c(NCc4ccccc4)ncnc32)[C@@H]1O (some centres not stated),23%
5,CNC(=O)[C@H]1OC(n2cnc3c(NCc4cccc(I)c4)nc(NC)nc32)[C@](C)(O)[C@@H]1O (some centres not stated),8%
6,C[C@@]1(O)[C@@H](CO)O[C@@H](n2cnc3c(N)ncnc32)[C@@H]1O,13%

# Test system: Adenosine receptors A1 & A3 (Bos taurus)
# Experiment: Relative affinities for adenosine A3 and A1 receptors (ratio of KiA3/KiA1)
# Details: not given
row,SMILES,Ratio
1,CNC(=O)[C@H]1O[C@@H](n2cnc3c(NCc4cccc(I)c4)nc(Cl)nc32)[C@H](O)[C@]1(C)O,1.27
2,C[C@@]1(O)[C@@H](CO)O[C@@H](n2cnc3c(NCc4cccc(I)c4)nc(Cl)nc32)[C@@H]1O,0.62
3,CNC(=O)[C@H]1O[C@@H](n2cnc3c(NCc4cccc(I)c4)ncnc32)[C@](C)(O)[C@@H]1O,0.68
4,C[C@@]1(O)[C@@H](CO)OC(n2cnc3c(NC4CCCC4)ncnc32)[C@@H]1O (some centres not stated),> 28.6
5,CNC(=O)[C@H]1O[C@@H](n2cnc3c(NCc4cccc(I)c4)nc(NC)nc32)[C@H](O)[C@]1(C)O,0.92
6,C[C@@]1(O)[C@H](O)[C@@H](CO)O[C@H]1n1cnc2c(NCc3ccccc3)ncnc21,1.4
7,C[C@@]1(O)[C@H](O)[C@@H](CO)O[C@H]1n1cnc2c(NC3CCCCC3)ncnc21,85.3

# Target: T2, Adenosine receptor A1 (Rattus norvegicus, UniProt P25099)
# T2 sequence (P25099 whole entry): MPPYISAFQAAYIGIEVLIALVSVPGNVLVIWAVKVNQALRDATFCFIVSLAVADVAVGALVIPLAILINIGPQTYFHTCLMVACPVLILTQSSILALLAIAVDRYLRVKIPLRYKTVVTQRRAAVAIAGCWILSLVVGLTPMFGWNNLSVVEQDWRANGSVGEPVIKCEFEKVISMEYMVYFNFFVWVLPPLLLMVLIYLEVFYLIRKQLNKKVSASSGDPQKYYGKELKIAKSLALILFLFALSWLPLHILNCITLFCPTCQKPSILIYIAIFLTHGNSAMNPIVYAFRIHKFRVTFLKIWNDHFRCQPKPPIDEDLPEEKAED
# Experiment: Inhibition of adenylyl cyclase activity in rat cortical membranes
# Type: cell membranes, Membrane
# Details: not given
row,SMILES,IC50
1,CNC(=O)[C@H]1O[C@@H](n2cnc3c(NCc4cccc(I)c4)nc(Cl)nc32)[C@H](O)[C@]1(C)O,4910 nM
2,C[C@@]1(O)[C@@H](CO)OC(n2cnc3c(NC4CCCC4)ncnc32)[C@@H]1O (some centres not stated),304 nM

# Test system: Adenosine receptor A3, Bos taurus
# Experiment: Percent displacement of [125I]AB-MECA binding to adenosine A3 receptors of bovine cortical membranes at 0.00001 M
# Details: not given
row,SMILES,Displacement
1,CCNC(=O)[C@H]1OC(n2cnc3c(N)ncnc32)[C@H](O)[C@]1(C)O (some centres not stated),28%
2,C[C@@]1(O)[C@@H](CO)OC(n2cnc3c(NC4CCCCC4)ncnc32)[C@@H]1O (some centres not stated),0%
3,C[C@@]1(O)[C@@H](CO)OC(n2cnc3c(NC4CCCC4)ncnc32)[C@@H]1O (some centres not stated),30%
4,C[C@@]1(O)[C@@H](CO)OC(n2cnc3c(NCc4cccc(I)c4)ncnc32)[C@@H]1O (some centres not stated),10%
5,C[C@@]1(O)[C@@H](CO)OC(n2cnc3c(NCc4ccccc4)ncnc32)[C@@H]1O (some centres not stated),15%
6,CNC(=O)[C@H]1OC(n2cnc3c(NCc4cccc(I)c4)nc(NC)nc32)[C@](C)(O)[C@@H]1O (some centres not stated),12%

# Target: Adenosine receptor A2a (Bos taurus)
# Experiment: Displacement of [3H]CGS-21680 binding to adenosine A2A receptors of bovine striatal membranes
# Details: not given
row,SMILES,Ki
1,C[C@@]1(O)[C@@H](CO)O[C@@H](n2cnc3c(NCc4cccc(I)c4)nc(Cl)nc32)[C@@H]1O,3.2 µM
2,CNC(=O)[C@H]1O[C@@H](n2cnc3c(NCc4cccc(I)c4)ncnc32)[C@](C)(O)[C@@H]1O,1.26 µM
3,CNC(=O)[C@H]1O[C@@H](n2cnc3c(NCc4cccc(I)c4)nc(NC)nc32)[C@H](O)[C@]1(C)O,4 µM

# Target: T3, Adenosine receptor A1 (Bos taurus, UniProt P28190)
# T3 sequence (P28190 whole entry): T1 sequence (whole entry)
# Experiment: Displacement of [3H]DPCPX binding to adenosine A1 receptors of bovine cortical membranes
# Details: not given
# Summary of the method: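 Compounds were dissolved in DMSO and diluted in assay buffer, with final DMSO ≤2%. At least six concentrations were tested; n = 4, each in triplicate. IC50 came from iterative curve fitting and was converted to Ki with the Cheng–Prusoff equation.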
row,SMILES,Ki
1,CNC(=O)[C@H]1O[C@@H](n2cnc3c(NCc4cccc(I)c4)nc(Cl)nc32)[C@H](O)[C@]1(C)O,4530 nM
2,C[C@@]1(O)[C@@H](CO)O[C@@H](n2cnc3c(NCc4cccc(I)c4)nc(Cl)nc32)[C@@H]1O,4300 nM
3,CNC(=O)[C@H]1O[C@@H](n2cnc3c(NCc4cccc(I)c4)ncnc32)[C@](C)(O)[C@@H]1O,350 nM
4,C[C@@]1(O)[C@@H](CO)OC(n2cnc3c(NC4CCCC4)ncnc32)[C@@H]1O (some centres not stated),350 nM
5,CNC(=O)[C@H]1O[C@@H](n2cnc3c(NCc4cccc(I)c4)nc(NC)nc32)[C@H](O)[C@]1(C)O,1310 nM
6,C[C@@]1(O)[C@H](O)[C@@H](CO)O[C@H]1n1cnc2c(NCc3ccccc3)ncnc21,460 nM
7,C[C@@]1(O)[C@H](O)[C@@H](CO)O[C@H]1n1cnc2c(NC3CCCCC3)ncnc21,30 nM

# Target: Adenylate cyclase type 2 (Rattus norvegicus) (UniProt P26769)
# Experiment: Maximum percent inhibition of adenylyl cyclase activity in rat cortical membranes
# Type: cell membranes
# Details: Membrane
# Chain of Adenylate cyclase type 2 (Rattus norvegicus) (P26769 whole entry): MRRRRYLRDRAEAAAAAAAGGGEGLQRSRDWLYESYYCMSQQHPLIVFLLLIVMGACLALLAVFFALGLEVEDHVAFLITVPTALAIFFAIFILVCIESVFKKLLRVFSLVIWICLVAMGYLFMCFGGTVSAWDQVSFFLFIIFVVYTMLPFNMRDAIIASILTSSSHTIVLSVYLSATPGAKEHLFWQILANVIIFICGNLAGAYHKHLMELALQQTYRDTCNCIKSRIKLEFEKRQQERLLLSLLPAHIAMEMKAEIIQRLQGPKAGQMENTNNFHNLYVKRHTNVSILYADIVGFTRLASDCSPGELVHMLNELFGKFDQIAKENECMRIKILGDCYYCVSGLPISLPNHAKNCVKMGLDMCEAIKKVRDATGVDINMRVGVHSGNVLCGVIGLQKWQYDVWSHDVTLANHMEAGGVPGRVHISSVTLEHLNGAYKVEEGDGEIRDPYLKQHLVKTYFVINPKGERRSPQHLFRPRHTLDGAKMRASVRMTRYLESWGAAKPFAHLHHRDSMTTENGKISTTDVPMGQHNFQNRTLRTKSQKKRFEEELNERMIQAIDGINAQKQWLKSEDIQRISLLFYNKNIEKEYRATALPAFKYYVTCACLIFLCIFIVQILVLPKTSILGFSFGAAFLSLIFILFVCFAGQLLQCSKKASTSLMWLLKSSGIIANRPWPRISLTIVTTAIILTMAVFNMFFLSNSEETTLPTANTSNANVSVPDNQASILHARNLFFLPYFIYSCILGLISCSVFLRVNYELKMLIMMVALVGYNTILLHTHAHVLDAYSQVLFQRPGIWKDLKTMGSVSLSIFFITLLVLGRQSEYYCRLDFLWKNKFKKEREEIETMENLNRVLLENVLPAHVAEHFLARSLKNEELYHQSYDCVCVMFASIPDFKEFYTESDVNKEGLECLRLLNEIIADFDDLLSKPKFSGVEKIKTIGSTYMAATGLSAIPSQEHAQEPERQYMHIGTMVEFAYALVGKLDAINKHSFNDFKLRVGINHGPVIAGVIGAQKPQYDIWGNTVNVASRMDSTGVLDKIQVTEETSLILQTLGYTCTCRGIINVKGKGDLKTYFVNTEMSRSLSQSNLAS
row,SMILES,inhibition
1,CNC(=O)[C@H]1O[C@@H](n2cnc3c(NCc4cccc(I)c4)nc(Cl)nc32)[C@H](O)[C@]1(C)O,17.8%
2,C[C@@]1(O)[C@@H](CO)OC(n2cnc3c(NC4CCCC4)ncnc32)[C@@H]1O (some centres not stated),18.1%

# Test system: Adenosine receptor A2a, Bos taurus
# Experiment: Percent displacement of [3H]CGS-21680 binding to adenosine A2A receptors of bovine striatal membranes at 0.00001 M
# Details: not given
row,SMILES,Displacement
1,CNC(=O)[C@H]1O[C@@H](n2cnc3c(NCc4cccc(I)c4)nc(Cl)nc32)[C@H](O)[C@]1(C)O,15%
2,CCNC(=O)[C@H]1OC(n2cnc3c(N)ncnc32)[C@H](O)[C@]1(C)O (some centres not stated),0%
3,C[C@@]1(O)[C@@H](CO)OC(n2cnc3c(NC4CCCCC4)ncnc32)[C@@H]1O (some centres not stated),0%
4,C[C@@]1(O)[C@@H](CO)OC(n2cnc3c(NC4CCCC4)ncnc32)[C@@H]1O (some centres not stated),2%
5,C[C@@]1(O)[C@@H](CO)OC(n2cnc3c(NCc4cccc(I)c4)ncnc32)[C@@H]1O (some centres not stated),0%
6,C[C@@]1(O)[C@@H](CO)OC(n2cnc3c(NCc4ccccc4)ncnc32)[C@@H]1O (some centres not stated),21%
7,CNC(=O)[C@H]1OC(n2cnc3c(NCc4cccc(I)c4)nc(NC)nc32)[C@](C)(O)[C@@H]1O (some centres not stated),0%
8,C[C@@]1(O)[C@H](O)[C@@H](CO)O[C@H]1n1cnc2c(NCc3ccccc3)ncnc21,40%
9,C[C@@]1(O)[C@H](O)[C@@H](CO)O[C@H]1n1cnc2c(NC3CCCCC3)ncnc21,28%

# Source: ChEMBL document CHEMBL1144357, “Synthesis, biological evaluation, and molecular modeling of ribose-modified adenosine analogues as adenosine receptor agonists” (J Med Chem, 2005)
